# Rows were chosen to be rich in hits. Some 2.4% of all compounds tested hit in one or more screens of this group.
# S1P4 antag = antagonists of human S1P4 receptor | O95977 | S1P4-expressing cells, antagonist mode, reporter read-out | inhibition, % at 4.98 µM | hit rate 0.26% among 220,000 | AID 1510; in the data active = inhibition above about 29%;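 note: 0% = wells stimulated with agonist and 100% = vehicle wells without agonist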
# NPY1 pot ag = human NPY-Y1 potentiation or agonism, primary screen; activation, % at 3.6 µM; P25929; hit rate 0.37% among 220,000; NPY-Y1 expressing cells, potentiator/agonist activation; in the data active = activation above about 33%, passing the limit was not always enough;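 note: cells stimulated with NPY at EC10 then isoproterenol at EC100; 0% = low agonist plus stimulus and 100% = saturating agonist plus stimulus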
# Target sequence (P25929 whole entry, looked up): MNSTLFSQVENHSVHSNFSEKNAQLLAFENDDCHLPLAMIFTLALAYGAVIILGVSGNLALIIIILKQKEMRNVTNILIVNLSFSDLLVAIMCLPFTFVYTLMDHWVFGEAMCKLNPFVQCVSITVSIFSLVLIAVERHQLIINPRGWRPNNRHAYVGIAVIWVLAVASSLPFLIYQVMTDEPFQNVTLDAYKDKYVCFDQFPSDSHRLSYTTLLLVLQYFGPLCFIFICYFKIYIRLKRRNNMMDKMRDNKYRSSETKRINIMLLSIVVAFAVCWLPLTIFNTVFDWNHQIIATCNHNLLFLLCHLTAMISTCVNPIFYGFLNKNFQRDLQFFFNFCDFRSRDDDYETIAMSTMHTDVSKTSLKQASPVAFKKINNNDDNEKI
# NPY-Y1 antag = blocks the human neuropeptide Y Y1 receptor; P25929; HEK293-CNG Y1 cells, membrane potential fluorescence; NPY at EC95, then isoproterenol; inhibition, % at 3.6 µM; hit rate 1% among 200,000;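 active = inhibition above the campaign mean inhibition of all tested compounds plus 3 SD, cut at about 20% in these data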;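 note: 0% = DMSO wells given NPY plus isoproterenol and 100% = isoproterenol alone without NPY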
#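 Test system – HEK293 Y1/CNG channel cell line · Also added – NPY agonist 25 nM, then isoproterenol 1 µM plus Ro 20-1724 25 µM · Compound dosing – one concentration, 3.6 µM, in 0.4% DMSO · Schedule – compound incubation 1 h at room temperature, readout 45 min post-stimulation · Technique – fluorescence, membrane potential probe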
# NPY Y2 blocker = antagonists of human neuropeptide Y receptor Y2; P49146; NPY-Y2 expressing cells, antagonist mode; inhibition, % at 2.7 µM; hit rate 0.99% among 140,000; AID 793; in the data active = inhibition above about 17%;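 note: 0% = vehicle with agonist challenge and 100% = reference antagonist with challenge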
# NPY-Y2 PAM-ag = human NPY-Y2 potentiation or agonism, primary screen; P49146; cells expressing NPY-Y2, potentiator/agonist read-out; activation, % at 3.6 µM; hit rate 0.45% among 220,000; in the data active = activation above about 27%;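 note: cells stimulated with NPY near EC25 plus isoproterenol at EC100; 0% = vehicle plus submaximal agonist and 100% = vehicle plus saturating agonist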
# S1P4 agonist = human S1P4 receptor agonism; hit rate 0.35% among 220,000; activation, % at 4.98 µM; AID 1509; S1P4-expressing cell line, agonist reporter assay; O95977; in the data active = activation above about 11%;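 note: 0% = DMSO vehicle and 100% = reference agonist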
# S1P4 antag cf = confirmation of human S1P4 receptor antagonists; shares compounds with S1P4 antag; S1P4-expressing cell line, antagonist mode, reporter read-out; inhibition, % at 4.98 µM; hit rate 71% among 520; in the data active = inhibition above about 30%
# S1P1 antag = counter-screen for S1P4 antagonists: antagonists of human S1P1. shares compounds with S1P4 antag. cell-based S1P1 antagonist counterscreen, inhibition. inhibition, % at 4.98 µM. hit rate 37% among 520. AID 1564; in the data active = inhibition above about 40%;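 note: receptor stimulated with S1P near its EC80; 0% = agonist stimulated wells and 100% = vehicle only wells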
# The depositor's hits bear a star; . = not tested or not shown.
SMILES,S1P4 antag,NPY1 pot ag,NPY-Y1 antag,NPY Y2 blocker,NPY-Y2 PAM-ag,S1P4 agonist,S1P4 antag cf,S1P1 antag
O=c1[nH]c(CN2CCN(C/C=C/c3ccccc3)CC2)nc2ccccc12,-3.0,-31.0,0.8,1.9,4.8,2.2,.,.
O=C(CSc1ccc(F)cc1)NC(=O)NCc1ccccc1,-19.1,-3.9,10.2,.,-10.3,-1.1,.,.
COC(=O)c1ccc2c(c1)C(C)(C)C(/C=C/c1ccccc1O)=[N+]2C,37.0*,-23.0,10.7,9.9,-12.4,-1.1,115.9*,82.3*
COc1ccc(CCNS(=O)(=O)c2ccc3c(c2)OCCO3)cc1,-2.1,-26.7,3.3,9.3,-18.3,-1.2,.,.
S=C(NCc1ccncc1)Nc1ccc(Cl)c(Cl)c1,-8.4,9.0,11.8,1.2,6.6,-0.2,.,.
CCCc1nc2c(=O)n(C)c(=O)nc-2n(C)n1,54.5*,-18.5,-1.0,.,-29.5,2.3,88.6*,55.8*
CCC(C)(C)n1nnnc1C(c1ccc(C)cc1)N1CCN(Cc2cccnc2)CC1 (configuration not stated),4.8,6.3,9.1,-0.3,-5.1,-1.5,.,.
CC1(C)OC(=CC=Nc2ccc(Cl)cc2)OC1(C)C,-1.1,3.9,.,.,-14.0,-0.3,.,.
Brc1cc2c(cc1Br)OCCOCCOCCO2,-13.3,7.5,.,.,-12.3,0.1,.,.
Oc1ccc(C=Nc2ccccc2-c2nc3ccccc3[nH]2)cc1,-10.7,-40.1,-0.8,1.8,3.3,-1.1,.,.
Cc1ccc(S(=O)(=O)CCC(=O)OCn2nnc3ccccc3c2=O)cc1,-9.1,-4.4,-0.5,.,-7.5,-0.2,.,.
N#C/C(=C\c1cccc(O)c1)c1nc2ccccc2o1,31.6*,-2.2,.,.,-4.1,0.8,1.1,7.2
Cc1cc(C)c([N+](=O)[O-])cc1NCC(=O)N1CCN(c2ccccc2)CC1,37.9*,9.5,9.1,.,-1.9,-0.7,-4.6,-8.7
CN(C)CC(CCC(CN(C)C)C(=O)c1ccccc1)C(=O)c1ccccc1 (configuration not stated),41.3*,-0.6,.,.,-38.4,-0.4,110.5*,39.3
CN(C)S(=O)(=O)c1cc(NC(=O)CN2CCc3ccccc32)ccc1Cl,-7.9,6.9,-5.6,.,-17.2,-0.8,.,.
O=C(Oc1ccc2ccccc2c1Br)N1CCCCCC1,-9.1,-14.8,10.3,1.8,4.3,-5.1,.,.
CCCCC(=O)N/N=C/c1ccc(-c2ccc([N+](=O)[O-])cc2)o1,-0.4,7.3,-2.4,.,13.5,2.0,.,.
CCS(=O)(=O)N1CCC(C(=O)NCCCN2CCCC2)CC1,32.3*,-13.7,1.1,0.7,-8.4,-1.3,12.3,14.8
COc1ccc(NC(=O)O/N=C/c2ccncc2)cc1,-8.4,12.7,-2.8,.,20.9,-0.1,.,.
COc1ccc(/C=C/C(=O)c2cc(F)ccc2OC(=O)c2ccccc2OC)cc1OC,47.4*,-14.6,16.6,.,-8.8,0.7,81.9*,98.9*
COc1cc(C(=O)O/N=C2/C=C(C)C(=O)C=C2C)cc(OC)c1OC,-8.5,-21.5,6.3,0.6,9.0,-0.5,.,.
COc1ccc(-n2c(-c3ccccc3)nnc2-c2ccc(Cl)cc2)cc1,12.2,-11.9,7.7,11.0,-13.0,-1.2,.,.
CCOc1cc(CNCCc2ccc(S(N)(=O)=O)cc2)ccc1OCc1ccc(Cl)cc1,36.6*,3.0,1.9,9.3,2.5,-6.0,39.9*,27.5
CCCC(=O)OCCNc1cc(Sc2nc3ccccc3[nH]2)c2nonc2c1[N+](=O)[O-],51.5*,-12.9,7.2,4.7,-3.6,0.7,106.1*,-6.8
CC1=NNC(=O)/C1=C\c1cn(-c2ccccc2)nc1-c1ccc(F)cc1,29.7*,1.9,-5.8,.,-5.0,-0.8,109.6*,17.7
SMILES,S1P4 antag,NPY1 pot ag,NPY-Y1 antag,NPY Y2 blocker,NPY-Y2 PAM-ag,S1P4 agonist,S1P4 antag cf,S1P1 antag
Cn1c(=O)c(C(=O)NCC2CCCO2)c(O)c2ccccc21 (configuration not stated),-6.4,-2.8,3.9,.,-12.1,0.9,.,.
Cc1ccc(C(=O)CSc2cc(C)nc(SCC(=O)c3ccccc3)n2)cc1,0.8,-10.8,10.1,11.1,-6.2,-0.6,.,.
O=[N+]([O-])C(/C=C(\Cl)[N+](=O)[O-])=C(N1CCCCC1)N1CCCCC1,4.0,4.0,3.4,.,-1.0,0.9,.,.
COc1ccc(-c2cc(C#N)nc(Cl)n2)cc1,57.2*,-14.4,.,.,-17.8,-1.8,97.4*,27.9
COc1cccc(/C=C/C(=O)NCc2ccc(S(N)(=O)=O)cc2)c1,-5.4,4.2,.,.,0.2,3.4,.,.
O=S(=O)(c1ccc(Cl)cc1)c1snnc1-c1ccccc1,35.8*,-23.1,5.1,5.8,-1.5,-2.1,72.3*,8.3
CC1CCCC(C)N1C(=O)CSc1nnnn1Cc1ccccc1 (configuration not stated),91.7*,3.8,2.2,-0.6,9.8,1.3,1.5,-1.5
COC(=O)/C(C#N)=C\c1c(OC)[nH]c2ccccc12,3.0,24.6,.,.,12.8,-1.0,.,.
COc1ccc(N=C2C(=Nc3ccc(OC)cc3)N(c3ccc(OC)cc3)C(=S)N2C)cc1,34.6*,-6.1,6.9,-3.2,5.1,-2.5,38.4*,29.7
O=C1CC(=C(c2ccccc2)c2ccccc2)C(=O)N1CCN1CCN(c2cccc(Cl)c2)CC1,-32.7,-14.9,10.1,7.8,-11.2,0.0,.,.
Cc1ccccc1OCCN1C(=O)NC2(CCc3ccccc32)C1=O (configuration not stated),35.9*,9.9,-0.7,3.9,6.1,-0.5,0.8,-11.4
Cc1ccc(C(=O)N/C(=C\c2ccc(-c3ccc(Cl)cc3)o2)C(=O)NCCCN(C)C)cc1,36.0*,-13.6,21.2*,.,-2.2,-1.1,1.9,-5.0
CCCCS(=O)(=O)/C=C\C=C/S(=O)(=O)CCCC,99.4*,-14.4,2.0,-3.4,-0.9,-3.8,117.2*,62.1*
Cc1cccc(C)c1OCC(O)CNC(C)C (configuration not stated),-7.0,-46.8,5.6,5.0,-8.0,-0.4,.,.
N/C(CCS(=O)(=O)c1ccc(Cl)cc1)=N\OC(=O)c1ccccc1C(F)(F)F,7.0,14.8,.,.,4.2,0.4,.,.
NNC(=O)c1ccc(CSc2cccc3cccnc23)cc1,-8.1,-6.2,2.9,.,-0.5,3.1,.,.
Oc1[nH]c2ccc(Br)cc2c1N=NC(=S)N1CCOCC1,32.7*,7.9,.,.,4.0,-1.3,101.5*,58.3*
Cc1ccc(N/C(N)=N/c2nc(C)cc(N3CCCCC3)n2)c(C)c1,44.7*,24.6,0.1,.,22.7,-2.5,44.9*,23.4
COc1ccc(N2C(=O)CC(N3CCN(S(=O)(=O)c4ccc(Cl)cc4)CC3)C2=O)cc1 (configuration not stated),30.0*,33.8,-4.4,.,-2.5,0.4,-7.3,-5.5
CCOC(=O)c1cn(-c2c(C)n(C)n(-c3ccccc3)c2=O)c2c(F)c(F)c(F)cc2c1=O,-4.1,-0.5,.,.,-3.2,1.2,.,.
